pIC50, pKi: −log10 of the molar value. Bounds are passed on as bounds.

For data set [1], the target named is Xanthine dehydrogenase/oxidase (Homo sapiens, UniProt P47989). Nature of the data set: Inhibition of xanthine oxidase by in vitro enzymatic assay in presence of xanthine. A digest of the protocol: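 Cell-free Amplex Red read-out: xanthine oxidase incubated in PBS with Amplex Red, HRP and cofactors; ROS production started by adding xanthine. Compound at rising concentrations from 1 nM to 100 μM, 20 min at 37 °C, then read on a plate reader. Background taken without enzyme or without agonist. Ki by Cheng-Prusoff, mean of at least three experiments run in triplicate.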
Xanthine dehydrogenase/oxidase, sequence (P47989 whole entry): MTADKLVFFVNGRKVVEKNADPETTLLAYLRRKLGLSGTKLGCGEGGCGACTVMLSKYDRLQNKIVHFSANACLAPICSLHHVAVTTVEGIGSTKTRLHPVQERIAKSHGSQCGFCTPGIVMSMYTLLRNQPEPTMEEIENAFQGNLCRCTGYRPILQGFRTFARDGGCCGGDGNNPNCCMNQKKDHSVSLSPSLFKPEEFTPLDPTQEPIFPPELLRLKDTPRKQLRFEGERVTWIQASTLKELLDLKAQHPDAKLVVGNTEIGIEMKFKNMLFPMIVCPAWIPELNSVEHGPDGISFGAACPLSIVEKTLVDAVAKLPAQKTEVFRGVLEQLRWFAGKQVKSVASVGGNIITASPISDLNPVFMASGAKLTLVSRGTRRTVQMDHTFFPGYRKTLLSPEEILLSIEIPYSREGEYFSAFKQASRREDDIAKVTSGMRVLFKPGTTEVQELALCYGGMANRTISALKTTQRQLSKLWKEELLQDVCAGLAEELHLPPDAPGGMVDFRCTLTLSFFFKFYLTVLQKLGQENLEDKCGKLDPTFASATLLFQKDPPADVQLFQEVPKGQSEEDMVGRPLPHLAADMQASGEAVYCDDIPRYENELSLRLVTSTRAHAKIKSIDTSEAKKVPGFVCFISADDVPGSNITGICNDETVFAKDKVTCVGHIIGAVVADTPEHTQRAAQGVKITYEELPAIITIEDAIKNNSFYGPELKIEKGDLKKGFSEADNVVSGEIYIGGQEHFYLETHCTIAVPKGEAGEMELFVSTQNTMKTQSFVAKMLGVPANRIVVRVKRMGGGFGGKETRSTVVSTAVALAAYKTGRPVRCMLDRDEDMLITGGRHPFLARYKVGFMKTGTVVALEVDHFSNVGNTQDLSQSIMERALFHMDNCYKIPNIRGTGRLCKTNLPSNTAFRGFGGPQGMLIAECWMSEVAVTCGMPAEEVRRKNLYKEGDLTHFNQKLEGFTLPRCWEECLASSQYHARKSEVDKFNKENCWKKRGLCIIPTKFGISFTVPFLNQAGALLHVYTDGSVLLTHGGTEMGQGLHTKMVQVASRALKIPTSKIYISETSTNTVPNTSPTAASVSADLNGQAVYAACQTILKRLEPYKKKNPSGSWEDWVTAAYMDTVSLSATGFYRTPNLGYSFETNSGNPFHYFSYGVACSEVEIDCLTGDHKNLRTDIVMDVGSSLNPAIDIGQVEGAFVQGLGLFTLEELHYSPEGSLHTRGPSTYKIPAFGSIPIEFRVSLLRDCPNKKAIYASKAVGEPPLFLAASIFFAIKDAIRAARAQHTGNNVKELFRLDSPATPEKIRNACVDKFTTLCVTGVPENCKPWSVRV

For a further data set, the system named is Plasma. Description: Unbound fraction in Sprague-Dawley rat 50% plasma protein. The class given is ADME, cell-free.
Data set [2] can be described thus: Intrinsic clearance in Sprague-Dawley rat liver microsomes assessed per mg of protein at 0.5 uM. The class given is ADME, Microsome. A digest of the protocol: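 Phase I stability assay in pooled liver microsomes (human: male and female; rat: male Sprague-Dawley). Microsomes at 0.5 mg/mL final in 0.1 M phosphate pH 7.4. Compound 0.5 μM final, 0.25% DMSO. Preincubated at 37 °C, reaction started with 1 mM NADPH. Sampled at 0, 5, 15, 30 and 45 min, with a 45 min minus-NADPH control. Methanol quench with internal standard, LC/MS-MS, intrinsic clearance calculated.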

A short description of data set [3]: Permeability across human Caco-2 cell membrane at 10 uM after 2 hrs. The class given is ADME, cell-based. In short, it runs like this:
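Caco-2 monolayers grown 20 days in DMEM, used when TEER >800 Ω·cm2. Dosed at 10 μM final in HBSS pH 6.5 with 1% DMSO, apical-to-basolateral and basolateral-to-apical. Incubated 2 h at 37 °C, both compartments sampled, LC-MS/MS with five-point calibration. Papp = (dQ/dt)/(C0A).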

The target in the next data set is Cytochrome P450 2C19 (Homo sapiens, UniProt P33261). Description: Inhibition of human CYP2C19. It is filed as ADME. A digest of the protocol: (§1)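 Recombinant human CYP isoforms with isoform-specific probe substrates and NADPH. Compound at 0.1–25 μM, final DMSO 0.3%. Metabolites measured by mass spectrometry, except CYP1A2, which used a fluorescent metabolite. IC50 derived from the decrease in metabolite formation compared with vehicle control.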

The target of a further data set is Cytochrome P450 3A4 (Homo sapiens, UniProt P08684). Description: Inhibition of human CYP3A4. The class given is ADME. In short, it runs like this:
as §1

The nature of data set [4]: Cmax in Sprague-Dawley rat at 10 mg/kg, po. The class given is ADME, organism-based. On the set-up: dose 10 mg/kg, route oral. Conditions: in vivo. In short, it runs like this:
(§2)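 Parallel design with six male rats: three given 5 mg/kg iv in EDPW (10% EtOH, 10% DMA, 30% PG, 50% water), three given 10 mg/kg orally in aqueous 0.5% CMC with 0.25% Tween 20. Carotid cannula blood sampled up to 24 h. Plasma levels by LC/MS/MS (LLOQ 1.00 ng/mL). Noncompartmental analysis.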

Data set [5] in a line: AUC (infinity) in Sprague-Dawley rat at 5 mg/kg, iv. To be noted: plasma. The class given is ADME, organism-based. More on the design: time infinity, dose 5 mg/kg, route intravenous. In short, it runs like this:
as §2

The next data set deals with NADPH oxidase 1 (Homo sapiens, UniProt Q9Y5S8). Description: Inhibition of human NOX1 overexpressed in […] cell membrane assessed as ROS production by cell free assay in presence of NADPH. Conditions: in the assay text read “T-REx-CHO cell membrane” for “human PMN cell membrane”. In short, it runs like this: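 Membranes from T-REx-CHO cells stably co-transfected with human NOX1, p22, NOXA1 and NOXO1, induced with tetracycline (1 μg/mL, 24 h), prepared on a 17/40% sucrose gradient. Incubated in PBS with Amplex Red, HRP and cofactors, then NADPH added. Compound at 1 nM–100 μM, 20 min at 37 °C. Ki by Cheng-Prusoff, at least three experiments in triplicate.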

Data set [6] in a line: Cmax in Sprague-Dawley rat at 5 mg/kg, iv. It is filed as ADME, organism-based. More on the design: dose 5 mg/kg, route intravenous. Conditions: in vivo. A digest of the protocol:
as §2

Data set [7] can be described thus: Half life in Sprague-Dawley rat at 5 mg/kg, iv. It is filed as ADME, organism-based. Conditions: in vivo. On the set-up: dose 5 mg/kg, route intravenous. In short, it runs like this: as §2
In data set [8] the target is Mitogen-activated protein kinase kinase kinase 5 (Homo sapiens) (UniProt Q99683). Nature of the data set: Inhibition of human ASK1 at 10 uM.
Data set [9] can be described thus: Inhibition of calcium channel at 10 uM.
Data set [10] is described as follows: Inhibition of potassium channel at 10 uM.
Data set [11] concerns the target Dual specificity mitogen-activated protein kinase kinase 1 (Homo sapiens) (UniProt Q02750). Nature of the data set: Inhibition of human MEK1 at 10 uM.
Data set [12] addresses Myeloperoxidase (Homo sapiens) (UniProt P05164). Nature of the data set: Inhibition of human myeloperoxidase at 10 uM.
Data set [13] deals with Protein kinase C alpha type (Homo sapiens) (UniProt P17252). Nature of the data set: Inhibition of human PKCalpha at 10 uM.
In data set [14] the target is Protein kinase C delta type (Homo sapiens) (UniProt Q05655). Description: Inhibition of human PKCdelta at 10 uM.
Protein kinase C delta type (Homo sapiens), sequence (Q05655 whole entry, looked up, canonical isoform): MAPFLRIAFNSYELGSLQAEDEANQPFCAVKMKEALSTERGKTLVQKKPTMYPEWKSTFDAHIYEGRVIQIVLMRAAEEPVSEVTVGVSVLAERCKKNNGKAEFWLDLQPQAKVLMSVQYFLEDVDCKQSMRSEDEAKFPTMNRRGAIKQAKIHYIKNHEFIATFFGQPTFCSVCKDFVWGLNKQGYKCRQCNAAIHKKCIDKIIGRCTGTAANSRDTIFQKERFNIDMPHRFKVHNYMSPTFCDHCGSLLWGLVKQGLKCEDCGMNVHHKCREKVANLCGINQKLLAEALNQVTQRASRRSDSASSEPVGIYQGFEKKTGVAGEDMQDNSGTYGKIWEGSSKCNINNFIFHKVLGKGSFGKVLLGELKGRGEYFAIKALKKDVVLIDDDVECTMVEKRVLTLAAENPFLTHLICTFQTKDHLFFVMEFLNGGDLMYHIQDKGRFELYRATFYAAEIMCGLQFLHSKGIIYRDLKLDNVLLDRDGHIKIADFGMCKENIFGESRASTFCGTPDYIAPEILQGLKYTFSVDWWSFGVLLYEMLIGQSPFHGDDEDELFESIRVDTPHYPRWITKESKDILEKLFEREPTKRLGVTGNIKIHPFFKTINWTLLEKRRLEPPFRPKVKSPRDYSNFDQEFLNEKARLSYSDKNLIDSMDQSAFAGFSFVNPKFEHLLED
Data set [15] deals with Phosphatidylinositol 4,5-bisphosphate 3-kinase catalytic subunit beta isoform (Homo sapiens) (UniProt P42338). Nature of the data set: Inhibition of PI3Kbeta at 10. Conditions: concentration not given here.
Data set [16] concerns the target Tyrosine-protein phosphatase non-receptor type 1 (Homo sapiens) (UniProt P18031). Nature of the data set: Inhibition of human PTP1B at 10 uM.
For another data set, the target named is Cytochrome P450 2D6 (Homo sapiens, UniProt P10635). Description: Inhibition of human CYP2D6. It is filed as ADME. A digest of the protocol:
as §1

A further data set has as its target Cytochrome P450 1A2 (Homo sapiens, UniProt P05177). Description: Inhibition of human CYP1A2. The class given is ADME. A digest of the protocol:
as §1

The target of data set [17] is Nitric oxide synthase, endothelial (Homo sapiens) (UniProt P29474). Description: Inhibition of eNOS at 10 uM.
Nitric oxide synthase, endothelial (Homo sapiens), sequence (P29474 whole entry, looked up): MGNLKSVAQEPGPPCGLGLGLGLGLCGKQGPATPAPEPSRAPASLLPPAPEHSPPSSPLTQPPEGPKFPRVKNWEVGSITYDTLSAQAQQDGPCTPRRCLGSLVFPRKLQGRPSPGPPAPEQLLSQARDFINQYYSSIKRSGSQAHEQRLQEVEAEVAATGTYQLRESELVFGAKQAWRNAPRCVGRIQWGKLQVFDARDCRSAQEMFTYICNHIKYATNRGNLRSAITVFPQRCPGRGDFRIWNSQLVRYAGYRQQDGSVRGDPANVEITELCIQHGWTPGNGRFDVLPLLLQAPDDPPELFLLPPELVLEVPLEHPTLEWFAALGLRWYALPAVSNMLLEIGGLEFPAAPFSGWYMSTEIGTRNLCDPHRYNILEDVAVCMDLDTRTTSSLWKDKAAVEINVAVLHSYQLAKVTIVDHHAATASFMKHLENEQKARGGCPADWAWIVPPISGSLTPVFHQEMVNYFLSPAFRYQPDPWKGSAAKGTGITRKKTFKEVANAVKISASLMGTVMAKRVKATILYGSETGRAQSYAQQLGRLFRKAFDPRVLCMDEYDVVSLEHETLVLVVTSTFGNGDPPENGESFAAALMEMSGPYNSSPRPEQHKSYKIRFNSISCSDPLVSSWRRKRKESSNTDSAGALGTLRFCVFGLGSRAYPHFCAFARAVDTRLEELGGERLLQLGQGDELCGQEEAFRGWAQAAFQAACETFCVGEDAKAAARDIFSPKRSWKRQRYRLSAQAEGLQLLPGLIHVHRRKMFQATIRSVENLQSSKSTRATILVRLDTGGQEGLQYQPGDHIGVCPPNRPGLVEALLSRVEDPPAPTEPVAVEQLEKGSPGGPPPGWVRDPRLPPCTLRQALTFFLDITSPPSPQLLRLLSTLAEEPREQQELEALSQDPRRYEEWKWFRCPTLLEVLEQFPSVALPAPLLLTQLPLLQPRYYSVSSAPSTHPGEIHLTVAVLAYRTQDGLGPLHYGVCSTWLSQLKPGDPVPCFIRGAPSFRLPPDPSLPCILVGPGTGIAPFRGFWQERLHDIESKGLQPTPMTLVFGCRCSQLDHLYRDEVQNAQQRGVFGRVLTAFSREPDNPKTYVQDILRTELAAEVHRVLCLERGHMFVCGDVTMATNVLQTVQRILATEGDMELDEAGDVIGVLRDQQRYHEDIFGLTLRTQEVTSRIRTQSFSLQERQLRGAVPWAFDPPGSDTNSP

Tyrosine-protein phosphatase non-receptor type 1 (Homo sapiens), sequence (P18031 whole entry): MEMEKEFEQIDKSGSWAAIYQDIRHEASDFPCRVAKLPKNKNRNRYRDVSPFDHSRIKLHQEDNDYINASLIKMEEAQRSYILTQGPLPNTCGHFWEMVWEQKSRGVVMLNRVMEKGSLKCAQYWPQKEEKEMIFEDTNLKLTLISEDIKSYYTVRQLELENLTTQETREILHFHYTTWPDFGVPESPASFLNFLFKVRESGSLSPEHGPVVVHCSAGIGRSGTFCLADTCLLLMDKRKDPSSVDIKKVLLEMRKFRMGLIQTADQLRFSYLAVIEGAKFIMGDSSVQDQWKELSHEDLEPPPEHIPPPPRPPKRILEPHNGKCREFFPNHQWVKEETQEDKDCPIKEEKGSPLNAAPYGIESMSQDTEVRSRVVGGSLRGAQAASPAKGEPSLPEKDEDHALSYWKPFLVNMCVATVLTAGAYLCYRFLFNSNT
Cytochrome P450 3A4, sequence (P08684 whole entry): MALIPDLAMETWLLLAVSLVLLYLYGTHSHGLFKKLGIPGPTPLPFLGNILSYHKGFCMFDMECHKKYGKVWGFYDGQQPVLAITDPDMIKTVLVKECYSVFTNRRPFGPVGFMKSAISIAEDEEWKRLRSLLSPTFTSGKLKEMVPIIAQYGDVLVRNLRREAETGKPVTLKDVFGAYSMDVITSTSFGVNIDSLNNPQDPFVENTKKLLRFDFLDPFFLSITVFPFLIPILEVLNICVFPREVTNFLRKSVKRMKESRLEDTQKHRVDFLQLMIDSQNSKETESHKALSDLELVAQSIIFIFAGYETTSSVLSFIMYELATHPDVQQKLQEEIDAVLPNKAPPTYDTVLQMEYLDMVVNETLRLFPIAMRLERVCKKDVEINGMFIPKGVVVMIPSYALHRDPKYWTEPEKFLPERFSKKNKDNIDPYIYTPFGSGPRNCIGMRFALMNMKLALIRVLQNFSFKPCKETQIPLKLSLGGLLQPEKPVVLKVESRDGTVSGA

One may read the pKi as the negative decadic logarithm of the Ki, by convention in mol/L. For orientation: microsomal CLint means the capacity of the preparation to metabolise the compound, expressed as a volume cleared per time. A lower microsomal CLint goes with greater metabolic stability. For orientation: Papp means a coefficient for how fast a substance crosses the barrier. A higher Papp goes with fast passage. In general, pIC50 refers to the IC50 on a negative log10 scale, so that one unit is a factor of ten. What is called Cmax is the maximum level reached in the sampled fluid or tissue. In general, AUC(0-inf) refers to the area under the concentration-time curve extrapolated to infinity. Higher therefore signals more exposure. By half-life is commonly meant the time in which the quantity being followed falls by half. In general, inhibition refers to the drop in the measured response relative to a control, in per cent. Turning to `Cc1c2c(=O)n(-c3ccccc3Cl)[nH]c2cc(=O)n1Cc1ccccn1`, the results for the pKi (in data set [1]; at NADPH oxidase 1) were less than 4.52 and 6.80, respectively. For the same molecule, the Fu with Plasma came to 20.5%. For the same molecule, the microsomal CLint at 0.5 µM in data set [2] came out at 70.2 µL/min/mg. In [3], this molecule displayed a Papp at 2 h, 10 µM of 21.4 ×10⁻⁶ cm/s. Further, the pIC50 against Cytochrome P450 2C19 was less than 4.60; against Cytochrome P450 3A4, 4.68; against Cytochrome P450 2D6 it was less than 4.60; on Cytochrome P450 1A2, less than 4.60. The Cmax amounted to 3150 ng/mL in data set [4] and 12100 ng/mL in data set [6]. The molecule also displayed an AUC(0-inf) in [5] of 11000 ng·h/mL. The same molecule showed a half-life in data set [7] of 3.63 h. Further, the inhibition in data set [8], in data set [9], in [10], in data set [11], in [12] and in data set [13] was 0% each time. For the same molecule, the inhibition in data set [14] came to 0%; in data set [15] it was 0%; in [16], 0%; in data set [17], 6%.

(Values after ChEMBL document CHEMBL1275350, “First in class, potent, and orally bioavailable NADPH oxidase isoform 4 (Nox4) inhibitors for the treatment of idiopathic pulmonary fibrosis” (J Med Chem, 2010).)
